# Assay results published in ChEMBL document CHEMBL1123243, “Studies on prodrugs. 5. Synthesis and antimicrobial activity of N-(oxoalkyl)norfloxacin derivatives” (J Med Chem, 1986).
# Legend:
# [1] = tested on: Bacillus subtilis; assay: Compound was tested for antimicrobial activity against Bacillus subtilis ATCC 6633; type: functional
# Procedure, shortened: (§1)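 Agar dilution on Mueller-Hinton agar with serial 2-fold dilutions; plate concentrations 0.006 to 100 µg/mL. Inoculum about 10^6 cfu/mL. Plates incubated at 37 °C for 18 h. MIC is the lowest concentration preventing visible growth.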
# [2] = tested on: Escherichia coli; assay: Compound was tested for antimicrobial activity in mice infected with Escherichia coli KC-14 after peroral administration; type: functional; conditions: po
# Procedure, shortened: (§2)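 Male ddy mice (20 ± 2 g), groups of 10, were infected ip with 0.5 mL of bacteria at 10 or 100 times the 50% lethal dose. Compound was suspended in 0.5% sodium carboxymethyl cellulose and given orally 1 h postinfection. Survival was scored after 1 week.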
# [3] = tested on: Escherichia coli; assay: Compound was tested for antimicrobial activity against Escherichia coli KC-14; type: functional; procedure, shortened: as §1
# [4] = tested on: Klebsiella pneumoniae; assay: Compound was tested for antimicrobial activity against Klebsiella pneumonia IFO3512; type: functional; procedure, shortened: as §1
# [5] = tested on: Mus musculus; assay: Compound was tested for antimicrobial activity in mice infected with Pseudomonas aeruginosa E2,po; type: functional
# Procedure, shortened: (§3)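 Male ddy mice (20 ± 2 g, groups of 10) received an intraperitoneal inoculum of 0.5 mL bacterial dilution at 10 or 100 times the 50% lethal dose. Compound was suspended in 0.5% sodium carboxymethyl cellulose and given orally 1 h postinfection.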
# [6] = tested on: Mus musculus; assay: Compound was tested for antimicrobial activity in mice infected with Staphylococcus aureus smith. po; type: functional; procedure, shortened: as §3
# [7] = tested on: Proteus vulgaris; assay: Compound was tested for antimicrobial activity against Proteus vulgaris OX-19; type: functional; procedure, shortened: as §1
# [8] = tested on: Pseudomonas aeruginosa; assay: Compound was tested for antimicrobial activity against Pseudomonas aeruginosa PAO1; type: functional; procedure, shortened: as §1
# [9] = Lethal dose was measured in rat after iv administration; type: toxicity, organism-based; conditions: in vivo
# Procedure, shortened: (§4)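 Each compound was suspended in 0.5% cmc and given by the stated route. Deaths were counted within 1 week, and LD50 was calculated by the method of Weil.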
# [10] = tested on: Serratia marcescens; assay: Compound was tested for antimicrobial activity against Serratia marcescens 16; type: functional; procedure, shortened: as §1
# [11] = tested on: Staphylococcus aureus; assay: Compound was tested for antimicrobial activity against Staphylococcus aureus FDA207PJC-1; type: functional; parameters: unit: µg/mL; procedure, shortened: as §1
# [12] = tested on: Mus musculus; assay: Compound was tested for antimicrobial activity in mice infected with Staphylococcus aureus smith, po; type: functional; procedure, shortened: as §2
# [13] = tested on: Mus musculus; assay: Serum concentration in mice, after oral administration at a dose of 100 mg/kg p.o. at 0.5 h; type: functional, organism-based; parameters: dose 100 mg/kg
# Procedure, shortened: (§5)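 Mice were given compound orally as a suspension in 0.5% sodium carboxymethyl cellulose at 100 mg/kg (NFLX-equivalent dose). Animals were killed by bleeding at 0.5, 1.0, 2.0 and 4.0 h. Serum norfloxacin and parent compound were measured by HPLC.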
# [14] = tested on: Mus musculus; assay: Serum concentration in mice, after oral administration at a dose of 100 mg/kg p.o. at 1 hr; type: functional, organism-based; parameters: dose 100 mg/kg; procedure, shortened: as §5
# [15] = tested on: Mus musculus; assay: (§6) Serum concentration in mice, after oral administration at a dose of 100 mg/kg p.o. at 2 hr; type: functional, organism-based; parameters: dose 100 mg/kg
# Procedure, shortened: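 Compound was suspended in 0.5% sodium carboxymethyl cellulose and given orally to mice at 100 mg/kg, as a dose equivalent to 100 mg/kg NFLX. Mice were killed by bleeding at 0.5, 1.0, 2.0 and 4.0 h. Serum NFLX and parent compound were each measured by HPLC.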
# [16] = tested on: Mus musculus; assay: Serum concentration in mice, after oral administration at a dose of 100 mg/kg p.o. at 5 hr; type: functional, organism-based; parameters: dose 100 mg/kg
# [17] = tested on: Mus musculus; assay: Serum concentration in mice, after oral administration at a dose of 50 mg/kg p.o. at 2 hr; type: functional, organism-based; parameters: dose 50 mg/kg
# [18] = Lethal dose was measured in rat after oral administration; type: toxicity, organism-based; conditions: in vivo; procedure, shortened: as §4
# [19] = tested on: Mus musculus; assay: Compound was tested for antimicrobial activity in mice infected with Escherichia coli KC-14, po; type: functional; procedure, shortened: as §2
# [20] = tested on: Mus musculus; assay: Serum Levels in mice, after oral administration at a dose of 100 mg/kg p.o. at 0.5 h; type: functional, organism-based; parameters: dose 100 mg/kg; procedure, shortened: as §5
# [21] = tested on: Mus musculus; assay: Serum Levels in mice, after oral administration at a dose of 100 mg/kg p.o. at 1 hr; type: functional, organism-based; parameters: dose 100 mg/kg; procedure, shortened: as §5
# [22] = tested on: Mus musculus; assay: Serum Levels in mice, after oral administration at a dose of 100 mg/kg p.o. at 2 hr; type: functional, organism-based; parameters: dose 100 mg/kg; procedure, shortened: as §5
# [23] = tested on: Mus musculus; assay: Serum Levels in mice, after oral administration at a dose of 100 mg/kg p.o. at 5 hr; type: functional, organism-based; parameters: dose 100 mg/kg
# [24] = tested on: Mus musculus; assay: as §6; type: functional, organism-based; parameters: dose 100 mg/kg; procedure, shortened: as §5; remark: listed apart in the source
# [25] = Compound was evaluated for area under curve doses in […] at 100 mg/kg po; type: functional, organism-based; parameters: dose 100 mg/kg
SMILES,Activity [1],ED50 [2] [mg/kg],Activity [3],Activity [4],Activity [7],Activity [8],Activity [10],Activity [11],Serum concentration [13] [µg/mL],Serum concentration [14] [µg/mL],Serum concentration [15] [µg/mL],Serum concentration [16] [µg/mL],other results
CCn1cc(C(=O)O)c(=O)c2cc(F)c(N3CCNCC3)cc21 [NORFLOXACIN],0.39,4.38,0.39,0.2,0.2,0.78,0.78,0.39,–,–,–,–,ED50 [5]: 59 mg/kg; ED50 [6]: 36.4 mg/kg; LD50 [9]: 314 mg/kg
CCn1cc(C(=O)O)c(=O)c2cc(F)c(N3CCN(CC(C)=O)CC3)cc21,0.39,0.95,1.56,0.2,0.78,6.25,6.25,0.39,23.6,7.29,2.69,0.46,ED50 [5]: 18.5 mg/kg; ED50 [12]: 12.6 mg/kg; Serum concentration [17]: 8.88 µg/mL; LD50 [9]: 684 mg/kg; LD50 [18]: > 4000 mg/kg
CCn1cc(C(=O)O)c(=O)c2cc(F)c(N3CCN(CC(C)O)CC3)cc21 (stereo not given),0.78,3.9,0.78,0.2,0.78,6.25,3.12,0.39,19.5,20.2,–,2.82,ED50 [19]: 3.5 mg/kg; Serum concentration [17]: 4.48 µg/mL; Serum level [20]: 13.6 µg/mL; Serum level [21]: 27.1; Serum level [22]: 11.8 µg/mL; Serum level [23]: 2.21; Serum concentration [24]: 6.93 µg/mL
CCn1cc(C(=O)O)c(=O)c2cc(F)c(N3CCN(C(C)C(C)=O)CC3)cc21 (stereo not given),0.78,3.53,3.13,0.78,1.56,12.5,12.5,0.78,–,–,–,–,–
CCn1cc(C(=O)O)c(=O)c2cc(F)c(N3CCN(CC(=O)C(C)(C)C)CC3)cc21,0.78,7.13,12.5,0.78,3.13,50,<100,0.78,19.6,15.4,9.4,6.73,–
CCn1cc(C(=O)O)c(=O)c2cc(F)c(N3CCN(CCC(C)=O)CC3)cc21,0.39,2.34,0.78,0.2,0.2,0.78,0.78,0.78,7.06,3.55,2.22,1.18,AUC [25]: 12.9
CCn1cc(C(=O)O)c(=O)c2cc(F)c(N3CCN(CC(=O)c4ccccc4)CC3)cc21,0.78,> 7.5,0.78,0.78,0.39,1.56,1.56,0.78,–,–,–,–,–
CCn1cc(C(=O)O)c(=O)c2cc(F)c(N3CCN(C(C)(C)C(C)=O)CC3)cc21,0.39,6.06,3.13,0.39,1.56,6.25,6.25,0.78,–,–,–,–,–
